How the values were obtained:
[1] = Ratio of ED50 value administered subcutaneously to that of perorally.; type: functional
Procedure, shortened: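 Mouse tail pressure test ED50 values obtained after sc and po dosing by Litchfield–Wilcoxon at peak activity. The sc ED50 divided by the po ED50 is expressed as a percentage.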

Mus musculus [2] = assay: (§1) In vivo antinociceptive activity expressed as ED50 administered perorally for tail pressure test; conditions: po
Mus musculus [3] = assay: In vivo antinociceptive activity expressed as ED50 administered perorally for tail pressure test in mice; conditions: po
Mus musculus [4] = assay: as §1; conditions: po; remark: listed apart in the source

Compound: CN1CC[C@]23c4c5ccc(O)c4O[C@H]2[C@@H](O)C=C[C@H]3[C@H]1C5 [MORPHINE]
- Ratio [1]: 15
- ED50 (Mus musculus [2]): 15 mg/kg
- ED50 (Mus musculus [3]): 3.3 mg/kg
- ED50 (Mus musculus [4]): 1.7 mg/kg

Source: ChEMBL document CHEMBL1135567, “Synthesis and structure-activity relationships of an orally available and long-acting analgesic peptide, N(alpha)-amidino-Tyr-D-Arg-Phe-MebetaAla-OH (ADAMB)” (J Med Chem, 2002)
